Measurements taken from ChEMBL document CHEMBL4118021, “Studies of TAK1-centered polypharmacology with novel covalent TAK1 inhibitors” (Bioorg Med Chem, 2017).
Active and inactive are the calls of the source. The calls are words filed in the database; no cut-off is given here.

Assays:
[1] = target: Mitogen-activated protein kinase 13 (Homo sapiens) (UniProt O15264); experiment: Inhibition of p38d in human SKCO1 cells at 1 uM after 4 hrs using biotin labeled DLKPGNLAVNEDCELK probe by mass-spectrometric analysis relative to control; assay type: cell-based
[2] = target: Peripheral plasma membrane protein CASK (Homo sapiens) (UniProt O14936); experiment: Inhibition of CASK in human SKCO1 cells at 1 uM after 4 hrs using biotin labeled ETGQQFAVKIVDVAK probe by mass-spectrometric analysis relative to control; assay type: cell-based
[3] = target: TGF-beta receptor type-2 (Homo sapiens) (UniProt P37173); experiment: Inhibition of human TGFBR2 (218 to 567 residues) expressed in bacterial expression system assessed as enzyme activity at 1 uM by KINOMEScan assay relative to control; set-up: scale not given: the % may be the effect or the level left
Outline: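 In vitro ATP-site competition binding assay across a panel of 456 kinases, with compound tested at 1 and 10 μM.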

[4] = target: F-actin-capping protein subunit alpha-1 (Homo sapiens) (UniProt P52907); experiment: Binding affinity to CAPZA1 in human NCI-H358 cells at 1 uM by mass spectrometry based pull down assay; assay type: cell-based
[5] = target: Acyl-coenzyme A thioesterase 13 (Homo sapiens) (UniProt Q9NPJ3); experiment: Binding affinity to ACOT13 in human NCI-H23 cells at 1 uM by mass spectrometry based pull down assay; assay type: cell-based
Outline: (§1)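 NCI-H23 or NCI-H358 cells were grown and lysed. Lysates were incubated overnight at 4 °C with 1 μM biotinylated covalent probe or DMSO, then pulled down on streptavidin beads. Proteins were run on polyacrylamide gels and stained with Coomassie. Bands were excised, digested and identified by mass spectrometry.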

[6] = target: Ribosomal protein S6 kinase alpha-3 (Homo sapiens) (UniProt P51812); experiment: Binding affinity to RPS6KA3 in human NCI-H23 cells at 1 uM by mass spectrometry based pull down assay; assay type: cell-based
NCI-H358 = experiment: Binding affinity to PSMA7 in human NCI-H358 cells at 1 uM by mass spectrometry based pull down assay; assay type: cell-based
[7] = target: Quinone oxidoreductase (Homo sapiens) (UniProt Q08257); experiment: Binding affinity to CRYZ in human NCI-H358 cells at 1 uM by mass spectrometry based pull down assay; assay type: cell-based
[8] = target: Protein SET (Homo sapiens) (UniProt Q01105); experiment: Binding affinity to SET in human NCI-H358 cells at 1 uM by mass spectrometry based pull down assay; assay type: cell-based
[9] = target: ADP/ATP translocase 2 (Homo sapiens) (UniProt P05141); experiment: Binding affinity to SLC25A5 in human NCI-H23 cells at 1 uM by mass spectrometry based pull down assay; assay type: cell-based
[10] = target: (E3-independent) E2 ubiquitin-conjugating enzyme (Homo sapiens) (UniProt Q9C0C9); experiment: Binding affinity to UBE2O in human NCI-H358 cells at 1 uM by mass spectrometry based pull down assay; assay type: cell-based
[11] = target: Cytoplasmic dynein 1 intermediate chain 2 (Homo sapiens) (UniProt Q13409); experiment: Binding affinity to DYNC1I2 in human NCI-H23 cells at 1 uM by mass spectrometry based pull down assay; assay type: cell-based
[12] = target: MAP kinase-activated protein kinase 5 (Homo sapiens) (UniProt Q8IW41); experiment: Binding affinity to MAPKAPK5 in human NCI-H23 cells at 1 uM by mass spectrometry based pull down assay; assay type: cell-based
Plectin (Homo sapiens) [13] = target: Plectin (Homo sapiens) (UniProt Q15149); experiment: Binding affinity to PLEC in human NCI-H358 cells at 1 uM by mass spectrometry based pull down assay; assay type: cell-based
[14] = target: Deoxyribose-phosphate aldolase (Homo sapiens) (UniProt Q9Y315); experiment: Binding affinity to DERA in human NCI-H23 cells at 1 uM by mass spectrometry based pull down assay; assay type: cell-based
Plectin (Homo sapiens) [15] = target: Plectin (Homo sapiens) (UniProt Q15149); experiment: Binding affinity to PLEC in human NCI-H23 cells at 1 uM by mass spectrometry based pull down assay; assay type: cell-based
[16] = target: Proto-oncogene tyrosine-protein kinase Src (Homo sapiens) (UniProt P12931); experiment: Binding affinity to SRC in human NCI-H23 cells at 1 uM by mass spectrometry based pull down assay; assay type: cell-based
[17] = target: Heterogeneous nuclear ribonucleoprotein Q (Homo sapiens) (UniProt O60506); experiment: Binding affinity to SYNCRIP in human NCI-H358 cells at 1 uM by mass spectrometry based pull down assay; assay type: cell-based
[18] = target: Reticulon-4 (Homo sapiens) (UniProt Q9NQC3); experiment: Binding affinity to RTN4 in human NCI-H23 cells at 1 uM by mass spectrometry based pull down assay; assay type: cell-based
[19] = target: Amidophosphoribosyltransferase (Homo sapiens) (UniProt Q06203); experiment: Binding affinity to PPAT in human NCI-H23 cells at 1 uM by mass spectrometry based pull down assay; assay type: cell-based
[20] = target: Actin-related protein 2/3 complex subunit 1B (Homo sapiens) (UniProt O15143); experiment: Binding affinity to ARPC1B in human NCI-H358 cells at 1 uM by mass spectrometry based pull down assay; assay type: cell-based
[21] = target: Lactoylglutathione lyase (Homo sapiens) (UniProt Q04760); experiment: Binding affinity to GLO1 in human NCI-H23 cells at 1 uM by mass spectrometry based pull down assay; assay type: cell-based
[22] = target: Multifunctional methyltransferase subunit TRM112-like protein (Homo sapiens) (UniProt Q9UI30); experiment: Binding affinity to TRMT112 in human NCI-H23 cells at 1 uM by mass spectrometry based pull down assay; assay type: cell-based
[23] = target: Bifunctional glutamate/proline--tRNA ligase (Homo sapiens) (UniProt P07814); experiment: Binding affinity to EPRS in human NCI-H358 cells at 1 uM by mass spectrometry based pull down assay; assay type: cell-based
[24] = target: T1, Dual specificity mitogen-activated protein kinase kinase 5 (Homo sapiens) (UniProt Q13163); experiment: Binding affinity to MAP2K5 in human NCI-H358 cells at 1 uM by mass spectrometry based pull down assay; assay type: cell-based
T1 sequence (whole entry): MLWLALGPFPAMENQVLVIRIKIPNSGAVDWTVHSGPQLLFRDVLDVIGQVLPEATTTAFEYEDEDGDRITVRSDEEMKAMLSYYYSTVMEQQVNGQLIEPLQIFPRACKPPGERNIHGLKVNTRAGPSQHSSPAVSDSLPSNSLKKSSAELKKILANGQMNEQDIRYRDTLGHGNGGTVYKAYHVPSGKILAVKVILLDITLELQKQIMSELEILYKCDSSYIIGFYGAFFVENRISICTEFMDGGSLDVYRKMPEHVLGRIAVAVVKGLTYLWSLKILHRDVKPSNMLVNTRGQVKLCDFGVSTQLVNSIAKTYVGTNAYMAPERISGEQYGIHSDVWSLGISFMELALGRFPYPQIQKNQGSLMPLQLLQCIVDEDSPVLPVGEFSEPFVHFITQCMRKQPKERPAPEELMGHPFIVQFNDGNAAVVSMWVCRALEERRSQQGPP

[25] = target: AH receptor-interacting protein (Homo sapiens) (UniProt O00170); experiment: Binding affinity to AIP in human NCI-H358 cells at 1 uM by mass spectrometry based pull down assay; assay type: cell-based; outline: as §1
[26] = target: Fructose-2,6-bisphosphatase TIGAR (Homo sapiens) (UniProt Q9NQ88); experiment: Binding affinity to TIGAR in human NCI-H23 cells at 1 uM by mass spectrometry based pull down assay; assay type: cell-based

Chain of Plectin (Homo sapiens) (Q15149 whole entry): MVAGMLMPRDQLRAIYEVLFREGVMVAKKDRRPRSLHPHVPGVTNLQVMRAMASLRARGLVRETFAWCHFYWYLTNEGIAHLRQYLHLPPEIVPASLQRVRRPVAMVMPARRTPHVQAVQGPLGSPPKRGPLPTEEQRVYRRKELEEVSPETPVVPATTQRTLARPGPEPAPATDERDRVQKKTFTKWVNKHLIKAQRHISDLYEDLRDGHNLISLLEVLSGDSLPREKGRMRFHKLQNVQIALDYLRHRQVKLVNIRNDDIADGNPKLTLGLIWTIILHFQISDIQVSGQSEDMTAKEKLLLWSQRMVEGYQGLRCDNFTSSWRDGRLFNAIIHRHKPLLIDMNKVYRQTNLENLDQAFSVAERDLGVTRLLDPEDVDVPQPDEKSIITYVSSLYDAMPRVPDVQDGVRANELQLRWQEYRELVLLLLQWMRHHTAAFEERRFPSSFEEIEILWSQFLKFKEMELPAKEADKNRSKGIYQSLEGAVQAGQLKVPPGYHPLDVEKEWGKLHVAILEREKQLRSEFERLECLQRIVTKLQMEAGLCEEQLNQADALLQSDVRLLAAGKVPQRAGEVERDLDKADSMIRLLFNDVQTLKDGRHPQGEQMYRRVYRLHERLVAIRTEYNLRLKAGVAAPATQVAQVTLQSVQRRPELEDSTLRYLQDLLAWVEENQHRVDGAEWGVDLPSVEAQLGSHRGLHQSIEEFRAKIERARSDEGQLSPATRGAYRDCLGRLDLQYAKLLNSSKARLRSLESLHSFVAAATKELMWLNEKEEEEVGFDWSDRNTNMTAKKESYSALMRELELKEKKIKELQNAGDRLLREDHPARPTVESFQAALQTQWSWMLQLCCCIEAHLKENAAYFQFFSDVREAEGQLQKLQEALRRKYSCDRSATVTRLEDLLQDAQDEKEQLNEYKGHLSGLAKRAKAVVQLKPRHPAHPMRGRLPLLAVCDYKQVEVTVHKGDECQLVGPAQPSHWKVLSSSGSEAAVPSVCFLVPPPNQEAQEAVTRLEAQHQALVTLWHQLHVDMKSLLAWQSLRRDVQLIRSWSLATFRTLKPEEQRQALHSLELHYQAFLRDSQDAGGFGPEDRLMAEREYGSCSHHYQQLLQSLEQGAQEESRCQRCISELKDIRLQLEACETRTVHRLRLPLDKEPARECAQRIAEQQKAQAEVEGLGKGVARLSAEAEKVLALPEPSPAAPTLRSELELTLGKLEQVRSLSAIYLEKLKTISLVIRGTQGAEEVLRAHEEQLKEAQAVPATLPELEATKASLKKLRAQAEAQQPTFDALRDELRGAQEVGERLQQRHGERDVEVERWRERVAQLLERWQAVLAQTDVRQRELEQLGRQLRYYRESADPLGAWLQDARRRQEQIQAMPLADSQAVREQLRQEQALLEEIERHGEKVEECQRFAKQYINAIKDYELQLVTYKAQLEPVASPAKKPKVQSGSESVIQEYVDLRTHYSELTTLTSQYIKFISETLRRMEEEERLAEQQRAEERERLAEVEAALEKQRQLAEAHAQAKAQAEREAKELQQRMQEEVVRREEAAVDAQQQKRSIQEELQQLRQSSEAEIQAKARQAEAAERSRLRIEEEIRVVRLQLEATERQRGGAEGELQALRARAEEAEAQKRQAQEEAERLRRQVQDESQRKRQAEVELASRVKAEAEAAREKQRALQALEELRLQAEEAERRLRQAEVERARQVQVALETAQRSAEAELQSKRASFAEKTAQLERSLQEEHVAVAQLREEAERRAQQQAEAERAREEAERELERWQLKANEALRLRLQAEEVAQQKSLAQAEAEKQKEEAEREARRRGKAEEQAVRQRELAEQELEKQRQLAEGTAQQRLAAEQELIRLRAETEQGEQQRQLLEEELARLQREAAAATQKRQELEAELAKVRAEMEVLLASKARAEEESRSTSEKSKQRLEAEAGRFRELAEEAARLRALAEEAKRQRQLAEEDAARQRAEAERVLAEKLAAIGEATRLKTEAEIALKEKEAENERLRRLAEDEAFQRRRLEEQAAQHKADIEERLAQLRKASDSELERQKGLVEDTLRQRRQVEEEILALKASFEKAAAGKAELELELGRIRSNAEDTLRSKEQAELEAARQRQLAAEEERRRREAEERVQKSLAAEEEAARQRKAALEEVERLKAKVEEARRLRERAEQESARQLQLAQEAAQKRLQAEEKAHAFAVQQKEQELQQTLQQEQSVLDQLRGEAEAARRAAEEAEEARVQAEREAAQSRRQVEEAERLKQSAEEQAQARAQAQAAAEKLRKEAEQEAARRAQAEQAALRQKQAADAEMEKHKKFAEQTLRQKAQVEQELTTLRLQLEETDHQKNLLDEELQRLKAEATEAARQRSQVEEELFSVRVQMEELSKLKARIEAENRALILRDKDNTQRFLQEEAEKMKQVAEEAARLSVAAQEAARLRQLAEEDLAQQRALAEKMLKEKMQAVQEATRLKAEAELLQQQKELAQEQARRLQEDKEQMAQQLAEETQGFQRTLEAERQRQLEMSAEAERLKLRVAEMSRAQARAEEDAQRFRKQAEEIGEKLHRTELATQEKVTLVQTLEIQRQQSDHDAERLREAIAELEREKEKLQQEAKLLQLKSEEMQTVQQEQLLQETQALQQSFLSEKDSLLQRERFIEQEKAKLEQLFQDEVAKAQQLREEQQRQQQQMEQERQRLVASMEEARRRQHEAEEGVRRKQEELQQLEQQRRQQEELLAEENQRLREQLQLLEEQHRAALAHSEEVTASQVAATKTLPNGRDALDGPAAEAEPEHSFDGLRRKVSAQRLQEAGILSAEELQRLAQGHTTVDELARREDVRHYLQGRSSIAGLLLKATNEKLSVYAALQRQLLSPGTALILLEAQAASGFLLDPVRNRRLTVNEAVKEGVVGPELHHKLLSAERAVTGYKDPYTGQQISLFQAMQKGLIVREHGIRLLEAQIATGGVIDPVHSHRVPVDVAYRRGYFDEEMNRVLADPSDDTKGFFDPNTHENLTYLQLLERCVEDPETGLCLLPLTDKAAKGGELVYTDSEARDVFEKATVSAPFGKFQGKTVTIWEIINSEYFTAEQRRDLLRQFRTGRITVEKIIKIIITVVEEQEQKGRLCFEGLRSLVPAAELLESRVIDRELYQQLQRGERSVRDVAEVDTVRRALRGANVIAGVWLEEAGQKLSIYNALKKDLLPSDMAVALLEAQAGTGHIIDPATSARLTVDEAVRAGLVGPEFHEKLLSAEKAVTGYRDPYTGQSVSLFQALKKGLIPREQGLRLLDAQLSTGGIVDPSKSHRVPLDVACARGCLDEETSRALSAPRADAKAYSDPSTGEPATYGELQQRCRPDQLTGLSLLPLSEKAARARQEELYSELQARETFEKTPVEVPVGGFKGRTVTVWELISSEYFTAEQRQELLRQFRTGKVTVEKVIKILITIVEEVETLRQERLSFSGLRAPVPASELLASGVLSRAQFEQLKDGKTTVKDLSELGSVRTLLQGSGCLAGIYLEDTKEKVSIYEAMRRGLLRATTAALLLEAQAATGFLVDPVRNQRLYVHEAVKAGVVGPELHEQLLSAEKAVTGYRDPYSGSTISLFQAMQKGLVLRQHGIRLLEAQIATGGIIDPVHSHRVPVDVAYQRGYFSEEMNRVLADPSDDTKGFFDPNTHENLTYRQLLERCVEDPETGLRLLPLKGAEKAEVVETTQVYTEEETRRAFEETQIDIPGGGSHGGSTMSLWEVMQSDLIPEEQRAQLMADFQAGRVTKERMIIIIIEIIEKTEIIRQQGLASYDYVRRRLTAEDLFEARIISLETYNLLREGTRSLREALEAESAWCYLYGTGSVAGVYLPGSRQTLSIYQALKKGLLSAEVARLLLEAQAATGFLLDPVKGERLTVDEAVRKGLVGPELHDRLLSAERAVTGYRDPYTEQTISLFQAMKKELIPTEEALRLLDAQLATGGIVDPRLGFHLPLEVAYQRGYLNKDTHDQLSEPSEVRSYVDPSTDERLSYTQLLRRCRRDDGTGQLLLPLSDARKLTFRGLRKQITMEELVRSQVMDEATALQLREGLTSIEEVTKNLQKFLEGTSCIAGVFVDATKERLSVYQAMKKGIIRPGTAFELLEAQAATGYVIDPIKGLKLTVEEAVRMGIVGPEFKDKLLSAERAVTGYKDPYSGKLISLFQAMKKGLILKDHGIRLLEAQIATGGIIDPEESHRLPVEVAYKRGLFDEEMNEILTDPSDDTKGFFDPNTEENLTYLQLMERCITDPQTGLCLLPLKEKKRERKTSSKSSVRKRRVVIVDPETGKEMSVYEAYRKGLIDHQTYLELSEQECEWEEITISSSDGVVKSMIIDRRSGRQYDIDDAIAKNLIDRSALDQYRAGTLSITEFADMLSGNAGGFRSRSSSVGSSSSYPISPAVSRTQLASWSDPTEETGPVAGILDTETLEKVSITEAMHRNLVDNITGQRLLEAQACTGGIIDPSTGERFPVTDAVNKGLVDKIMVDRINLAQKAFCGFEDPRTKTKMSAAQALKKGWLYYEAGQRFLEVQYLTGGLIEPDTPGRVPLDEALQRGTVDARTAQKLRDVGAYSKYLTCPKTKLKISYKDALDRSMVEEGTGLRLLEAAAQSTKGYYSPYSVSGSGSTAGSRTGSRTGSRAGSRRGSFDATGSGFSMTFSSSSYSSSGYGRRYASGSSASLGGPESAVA
Chain of Acyl-coenzyme A thioesterase 13 (Homo sapiens) (Q9NPJ3 whole entry): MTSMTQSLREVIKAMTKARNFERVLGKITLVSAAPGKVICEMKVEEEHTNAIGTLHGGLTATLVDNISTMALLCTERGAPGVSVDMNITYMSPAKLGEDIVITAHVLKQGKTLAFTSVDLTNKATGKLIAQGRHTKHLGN
Chain of AH receptor-interacting protein (Homo sapiens) (O00170 whole entry): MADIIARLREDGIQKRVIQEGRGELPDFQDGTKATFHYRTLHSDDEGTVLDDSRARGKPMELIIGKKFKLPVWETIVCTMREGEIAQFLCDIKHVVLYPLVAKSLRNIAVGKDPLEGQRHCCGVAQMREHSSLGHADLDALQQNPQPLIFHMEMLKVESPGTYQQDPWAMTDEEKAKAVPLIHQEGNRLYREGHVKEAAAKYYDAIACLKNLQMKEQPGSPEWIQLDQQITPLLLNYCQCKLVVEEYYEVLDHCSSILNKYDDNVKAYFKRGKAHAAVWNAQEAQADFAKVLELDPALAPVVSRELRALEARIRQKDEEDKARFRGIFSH

## C=CC(=O)Nc1ccccc1Nc1nc(Nc2ccc(N3CCN(C)CC3)cc2)ncc1Cl
[1]
  inhibition: -8.5%
[2]
  inhibition: -10%

## COc1cc(O)c2c(c1)/C=C/C[C@H](O)[C@H](O)C(=O)/C=C\C[C@H](C)OC2=O
[3]
  Activity: 3.8%

## C=CC(=O)Nc1ccccc1Nc1nc(Nc2ccc(N3CCN(CCOCCOCCOCCNC(=O)CCCC[C@@H]4SC[C@@H]5NC(=O)N[C@@H]54)CC3)cc2)ncc1Cl
[4]
  Activity: Active
[5]
  Activity: Active
[6]
  Activity: Active
NCI-H358
  Activity: Active
[7]
  Activity: Active
[8]
  Activity: Active
[9]
  Activity: Active
[10]
  Activity: Active
[11]
  Activity: Active
[12]
  Activity: Active
Plectin (Homo sapiens) [13]
  Activity: Active
[14]
  Activity: Active
Plectin (Homo sapiens) [15]
  Activity: Active
[16]
  Activity: Active
[17]
  Activity: Active
[18]
  Activity: Active
[19]
  Activity: Active
[20]
  Activity: Active
[21]
  Activity: Active
[22]
  Activity: Active
[23]
  Activity: Active
[24]
  Activity: Active
[25]
  Activity: Active
[26]
  Activity: Active
